Measured values of several laboratories.
Protocols differ between the studies behind these lines.

COc1ccc(-c2ccc(-c3ccc(C(=N)N)nc3)s2)cc1Cl — GI50 (OVCAR-5; cell growth or viability, SRB): 1.86 µM
CC[C@@H]1C=CC(=O)O[C@@H]1C[C@@H](O)[C@H](C)[C@H](OC)[C@@H](C)Cc1ccccc1 — GI50 (OVCAR-5; cell growth or viability, MTT; 48 h): 0.0575 µM
CC#CC(=O)N1CC[C@@H](n2cc(-c3ccc(Oc4c(F)cccc4F)cc3)c3c(N)n[nH]c(=O)c32)C1 — GI50 (Granta-519; cell growth or viability, ATP luminescence; 72 h): 2.69 µM
COc1cc(Nc2nccc(-c3cnn4nc(OC)ccc34)n2)cc(C(F)(F)F)c1 — IC50 (BEN; cell growth or viability, ATP luminescence): > 3 µM
CC/C(=C(\c1ccccc1)c1ccc(OCCN(C)C)cc1)c1ccccc1 — EC90 (Capan-2; cell growth or viability, ATP luminescence; 72 h): 25.8 µM
CC[C@@H]1C=CC(=O)O[C@@H]1C[C@@H](OC)[C@H](C)[C@H](OC)[C@@H](C)Cc1ccc(F)cc1 — GI50 (OVCAR-5; cell growth or viability, MTT; 48 h): 0.784 µM
C=CC(=O)N1CCC[C@@H](n2nc(-c3ccc(Oc4ccccc4)cc3)c3c(N)ncnc32)C1 — GI50 (Z-138; cell growth or viability, ATP luminescence; 72 h): 17.2 µM
COc1ccc(S(=O)(=O)Nc2ccc3oc(-c4ccc(NC(=O)c5cccc(C)c5[N+](=O)[O-])cc4)nc3c2)cc1 — EC50 (DLD-1; colony formation): 16 µM
C[C@]12CC[C@@H]3c4ccc(O)cc4CC[C@H]3[C@@H]1CC[C@@H]2O — EC90 (Capan-2; cell growth or viability, ATP luminescence; 72 h): 150 µM
